Measurements as given in ChEMBL document CHEMBL1649446, “Comparative antipneumococcal activities of sulopenem and other drugs” (2009).

Key:
Format in all cases: functional
Streptococcus pneumoniae [1] = assay: Antimicrobial activity against compound-intermediate Streptococcus pneumoniae by agar dilution method
Procedure, shortened: (§1)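 Agar dilution MIC on Mueller-Hinton agar with 5% sheep blood, inocula 10^4 CFU/spot; amoxicillin-clavulanate combined 1:2; S. pneumoniae ATCC 49619 quality control each run.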

Streptococcus pneumoniae [2] = assay: Antimicrobial activity against compound-susceptible Streptococcus pneumoniae by agar dilution method; procedure, shortened: as §1
Streptococcus pneumoniae [3] = assay: Antimicrobial activity against Streptococcus pneumoniae isolate 3791 by agar dilution method; procedure, shortened: as §1
Streptococcus pneumoniae [4] = assay: Antimicrobial activity against Streptococcus pneumoniae isolate 1146 by agar dilution method; procedure, shortened: as §1
Streptococcus pneumoniae [5] = assay: Antimicrobial activity against Streptococcus pneumoniae isolate 3587 by agar dilution method
Streptococcus pneumoniae [6] = assay: Antimicrobial activity against Streptococcus pneumoniae isolate 1397 by agar dilution method; procedure, shortened: as §1
Streptococcus pneumoniae [7] = assay: Antimicrobial activity against Streptococcus pneumoniae isolate 3374 by agar dilution method; procedure, shortened: as §1
Streptococcus pneumoniae [8] = assay: Antimicrobial activity against Streptococcus pneumoniae isolate 33 by agar dilution method; procedure, shortened: as §1
Streptococcus pneumoniae [9] = assay: Antimicrobial activity against Streptococcus pneumoniae isolate 1564 by agar dilution method
Streptococcus pneumoniae [10] = assay: Antimicrobial activity against Streptococcus pneumoniae isolate 1055 by agar dilution method
Streptococcus pneumoniae [11] = assay: Antimicrobial activity against Streptococcus pneumoniae isolate 3458 by agar dilution method
Streptococcus pneumoniae [12] = assay: Antimicrobial activity against Streptococcus pneumoniae isolate 3282 by agar dilution method
Streptococcus pneumoniae [13] = assay: Antimicrobial activity against Streptococcus pneumoniae isolate 3412 by agar dilution method; procedure, shortened: as §1
Streptococcus pneumoniae [14] = assay: Antimicrobial activity against Streptococcus pneumoniae isolate 3346 by agar dilution method
Streptococcus pneumoniae [15] = assay: Antimicrobial activity against Streptococcus pneumoniae isolate 3260 by agar dilution method
Streptococcus pneumoniae [16] = assay: Antimicrobial activity against Streptococcus pneumoniae isolate 1147 by agar dilution method; procedure, shortened: as §1
Streptococcus pneumoniae [17] = assay: Antimicrobial activity against Streptococcus pneumoniae isolate 2880 by agar dilution method; procedure, shortened: as §1
Streptococcus pneumoniae [18] = assay: Antimicrobial activity against Streptococcus pneumoniae isolate 1384 by agar dilution method; procedure, shortened: as §1
Streptococcus pneumoniae [19] = assay: Antimicrobial activity against Streptococcus pneumoniae isolate 3681 by agar dilution method; procedure, shortened: as §1
Streptococcus pneumoniae [20] = assay: Antimicrobial activity against Streptococcus pneumoniae isolate 4755 by agar dilution method; procedure, shortened: as §1
Streptococcus pneumoniae [21] = assay: Antimicrobial activity against Streptococcus pneumoniae isolate 3481 by agar dilution method; procedure, shortened: as §1
Streptococcus pneumoniae [22] = assay: Antimicrobial activity against Streptococcus pneumoniae isolate 3455 by agar dilution method
Streptococcus pneumoniae [23] = assay: Antimicrobial activity against Streptococcus pneumoniae isolate 37 by agar dilution method; procedure, shortened: as §1
Streptococcus pneumoniae [24] = assay: Antimicrobial activity against Streptococcus pneumoniae isolate 1394 by agar dilution method
Streptococcus pneumoniae [25] = assay: Antimicrobial activity against Streptococcus pneumoniae isolate 24 by agar dilution method
Streptococcus pneumoniae [26] = assay: Antimicrobial activity against Streptococcus pneumoniae isolate 3275 by agar dilution method; procedure, shortened: as §1
Streptococcus pneumoniae [27] = assay: Antimicrobial activity against Streptococcus pneumoniae isolate 2617 by agar dilution method; procedure, shortened: as §1
Streptococcus pneumoniae [28] = assay: Antimicrobial activity against Streptococcus pneumoniae isolate 4747 by agar dilution method; procedure, shortened: as §1
Streptococcus pneumoniae [29] = assay: Antimicrobial activity against compound-resistant Streptococcus pneumoniae by agar dilution method
Procedure, shortened: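 Agar dilution on Mueller-Hinton agar with 5% sheep blood, inocula 10^4 CFU/spot. Panel of 45 drug-resistant serotype 19A pneumococci, plus 297 clinical strains grouped as penicillin-susceptible, -intermediate or -resistant (some macrolide- or levofloxacin-resistant, with defined mechanisms). Amoxicillin combined with clavulanate 1:2. S. pneumoniae ATCC 49619 quality control included in each run. MIC range, MIC50 and MIC90 reported.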

Streptococcus pneumoniae [30] = assay: Antimicrobial activity against Streptococcus pneumoniae isolate 2688 by agar dilution method; procedure, shortened: as §1
Streptococcus pneumoniae [31] = assay: Antimicrobial activity against Streptococcus pneumoniae isolate 1424 by agar dilution method; procedure, shortened: as §1
Streptococcus pneumoniae [32] = assay: Antimicrobial activity against Streptococcus pneumoniae isolate 2686 by agar dilution method; procedure, shortened: as §1
Streptococcus pneumoniae [33] = assay: Antimicrobial activity against Streptococcus pneumoniae isolate 2874 by agar dilution method; procedure, shortened: as §1
Streptococcus pneumoniae [34] = assay: Antimicrobial activity against penicillin-resistant Streptococcus pneumoniae by agar dilution method; procedure, shortened: as §1
Streptococcus pneumoniae [35] = assay: Antimicrobial activity against penicillin-susceptible Streptococcus pneumoniae by agar dilution method
Streptococcus pneumoniae [36] = assay: Antimicrobial activity against Streptococcus pneumoniae 12 by time-kill analysis
Procedure, shortened: (§2)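 Time-kill in cation-adjusted Mueller-Hinton broth with 5% lysed horse blood; inocula 5 × 105 to 5 × 10^6 CFU/ml; drugs at MIC, 2× and 4× MIC; 35°C shaking water bath; viable counts at 0, 3, 6, 12, 24 h. Bactericidal = ≥3 log10 CFU/ml (99.9%) drop from original inoculum; 90%/99%/99.9% killing scored per strain.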

Streptococcus pneumoniae [37] = assay: Antimicrobial activity against Streptococcus pneumoniae 9 by time-kill analysis
Procedure, shortened: (§3)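 Time-kill in cation-adjusted Mueller-Hinton broth with 5% lysed horse blood; inocula 5 × 105 to 5 × 10^6 CFU/ml; drugs at MIC, 2× and 4× MIC; 35°C shaking water bath; viable counts at 0, 3, 6, 12 and 24 h. Bactericidal if ≥3 log10 CFU/ml (99.9%) reduction from original inoculum; 90% and 99% killing also scored.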

Streptococcus pneumoniae [38] = assay: Antimicrobial activity against Streptococcus pneumoniae 19A by agar dilution method; procedure, shortened: as §1
Streptococcus pneumoniae [39] = assay: Antimicrobial activity against Streptococcus pneumoniae 3 by time-kill analysis; procedure, shortened: as §2
Streptococcus pneumoniae [40] = assay: Antimicrobial activity against Streptococcus pneumoniae 5 by time-kill analysis; procedure, shortened: as §3
Streptococcus pneumoniae [41] = assay: Antimicrobial activity against Streptococcus pneumoniae 2 by time-kill analysis; procedure, shortened: as §2
Streptococcus pneumoniae [42] = assay: Antimicrobial activity against penicillin-intermediate Streptococcus pneumoniae by agar dilution method
Streptococcus pneumoniae [43] = assay: Antimicrobial activity against Streptococcus pneumoniae isolate 3263 by agar dilution method
Streptococcus pneumoniae [44] = assay: Antimicrobial activity against Streptococcus pneumoniae 1 by time-kill analysis; procedure, shortened: as §3
Streptococcus pneumoniae [45] = assay: Antimicrobial activity against Streptococcus pneumoniae 7 by time-kill analysis; procedure, shortened: as §2
Streptococcus pneumoniae [46] = assay: Antimicrobial activity against Streptococcus pneumoniae 10 by time-kill analysis; procedure, shortened: as §2
Streptococcus pneumoniae [47] = assay: Antimicrobial activity against Streptococcus pneumoniae 11 by time-kill analysis; procedure, shortened: as §2
Streptococcus pneumoniae [48] = assay: Antimicrobial activity against Streptococcus pneumoniae 6 by time-kill analysis; procedure, shortened: as §2
Streptococcus pneumoniae [49] = assay: Antimicrobial activity against Streptococcus pneumoniae 4 by time-kill analysis; procedure, shortened: as §2
Streptococcus pneumoniae [50] = assay: Antimicrobial activity against Streptococcus pneumoniae 8 by time-kill analysis; procedure, shortened: as §2

CC1(C)S[C@@H]2[C@H](NC(=O)Cc3ccccc3)C(=O)N2[C@H]1C(=O)O [PENICILLIN G]
0.25 µg/mL: MIC50 (Streptococcus pneumoniae [1])
16 µg/mL: MIC (Streptococcus pneumoniae [9])
2 µg/mL: MIC (Streptococcus pneumoniae [3]) | MIC (Streptococcus pneumoniae [5]) | MIC (Streptococcus pneumoniae [6]) | MIC (Streptococcus pneumoniae [7]) | MIC (Streptococcus pneumoniae [10]) | MIC (Streptococcus pneumoniae [13]) | MIC (Streptococcus pneumoniae [29]) | MIC50 (Streptococcus pneumoniae [29]) | MIC (Streptococcus pneumoniae [31])
4 µg/mL: MIC (Streptococcus pneumoniae [4]) | MIC (Streptococcus pneumoniae [8]) | MIC (Streptococcus pneumoniae [11]) | MIC (Streptococcus pneumoniae [12]) | MIC (Streptococcus pneumoniae [14]) | MIC (Streptococcus pneumoniae [15]) | MIC (Streptococcus pneumoniae [16]) | MIC (Streptococcus pneumoniae [17]) | MIC (Streptococcus pneumoniae [18]) | MIC (Streptococcus pneumoniae [22]) | MIC (Streptococcus pneumoniae [23]) | MIC (Streptococcus pneumoniae [24]) | MIC (Streptococcus pneumoniae [25]) | MIC (Streptococcus pneumoniae [28]) | MIC90 (Streptococcus pneumoniae [29]) | MIC (Streptococcus pneumoniae [32])
8 µg/mL: MIC (Streptococcus pneumoniae [20]) | MIC (Streptococcus pneumoniae [21]) | MIC (Streptococcus pneumoniae [30]) | MIC (Streptococcus pneumoniae [33])
0.06 µg/mL: MIC90 (Streptococcus pneumoniae [2])
1 µg/mL: MIC90 (Streptococcus pneumoniae [1]) | MIC (Streptococcus pneumoniae [19]) | MIC (Streptococcus pneumoniae [26]) | MIC (Streptococcus pneumoniae [27])
0.03 µg/mL: MIC50 (Streptococcus pneumoniae [2])

C[C@@H](O)[C@H]1C(=O)N2C(C(=O)O)=C(SCCNC=N)C[C@H]12 [IMIPENEM ANHYDROUS]
0.25 µg/mL: MIC50 (Streptococcus pneumoniae [34]) | MIC90 (Streptococcus pneumoniae [34]) | MIC (Streptococcus pneumoniae [36]) | MIC (Streptococcus pneumoniae [6]) | MIC (Streptococcus pneumoniae [10]) | MIC (Streptococcus pneumoniae [14]) | MIC (Streptococcus pneumoniae [15]) | MIC (Streptococcus pneumoniae [17]) | MIC (Streptococcus pneumoniae [23]) | MIC (Streptococcus pneumoniae [24]) | MIC (Streptococcus pneumoniae [25]) | MIC (Streptococcus pneumoniae [47]) | MIC (Streptococcus pneumoniae [49]) | MIC (Streptococcus pneumoniae [30]) | MIC (Streptococcus pneumoniae [31]) | MIC (Streptococcus pneumoniae [50]) | MIC (Streptococcus pneumoniae [32]) | MIC (Streptococcus pneumoniae [33])
0.125 µg/mL: MIC (Streptococcus pneumoniae [3]) | MIC (Streptococcus pneumoniae [5]) | MIC (Streptococcus pneumoniae [7]) | MIC (Streptococcus pneumoniae [9]) | MIC (Streptococcus pneumoniae [12]) | MIC (Streptococcus pneumoniae [13]) | MIC (Streptococcus pneumoniae [18]) | MIC (Streptococcus pneumoniae [19]) | MIC (Streptococcus pneumoniae [20]) | MIC90 (Streptococcus pneumoniae [42]) | MIC (Streptococcus pneumoniae [21]) | MIC (Streptococcus pneumoniae [27]) | MIC (Streptococcus pneumoniae [28])
0.008 µg/mL: MIC50 (Streptococcus pneumoniae [35]) | MIC90 (Streptococcus pneumoniae [35])
0.5 µg/mL: MIC (Streptococcus pneumoniae [4]) | MIC50 (Streptococcus pneumoniae [38]) | MIC90 (Streptococcus pneumoniae [38]) | MIC (Streptococcus pneumoniae [8]) | MIC (Streptococcus pneumoniae [11]) | MIC (Streptococcus pneumoniae [40]) | MIC (Streptococcus pneumoniae [16]) | MIC (Streptococcus pneumoniae [22]) | MIC (Streptococcus pneumoniae [45])
0.03 µg/mL: MIC (Streptococcus pneumoniae [37]) | MIC50 (Streptococcus pneumoniae [42]) | MIC (Streptococcus pneumoniae [26]) | MIC (Streptococcus pneumoniae [46]) | MIC (Streptococcus pneumoniae [48])
0.004 µg/mL: MIC (Streptococcus pneumoniae [41]) | MIC (Streptococcus pneumoniae [44])
0.06 µg/mL: MIC (Streptococcus pneumoniae [39]) | MIC (Streptococcus pneumoniae [43])

CO/N=C(\C(=O)N[C@@H]1C(=O)N2C(C(=O)O)=C(COC(N)=O)CS[C@H]12)c1ccco1 [CEFUROXIME]
64 µg/mL: MIC (Streptococcus pneumoniae [9])
0.25 µg/mL: MIC (Streptococcus pneumoniae [37]) | MIC50 (Streptococcus pneumoniae [42]) | MIC (Streptococcus pneumoniae [46])
2 µg/mL: MIC (Streptococcus pneumoniae [25]) | MIC (Streptococcus pneumoniae [26])
0.016 µg/mL: MIC (Streptococcus pneumoniae [41])
32 µg/mL: MIC (Streptococcus pneumoniae [30])
1 µg/mL: MIC (Streptococcus pneumoniae [39])
4 µg/mL: MIC50 (Streptococcus pneumoniae [34]) | MIC (Streptococcus pneumoniae [36]) | MIC (Streptococcus pneumoniae [8]) | MIC (Streptococcus pneumoniae [10]) | MIC (Streptococcus pneumoniae [12]) | MIC (Streptococcus pneumoniae [13]) | MIC (Streptococcus pneumoniae [14]) | MIC (Streptococcus pneumoniae [15]) | MIC (Streptococcus pneumoniae [17]) | MIC (Streptococcus pneumoniae [18]) | MIC (Streptococcus pneumoniae [19]) | MIC90 (Streptococcus pneumoniae [42]) | MIC (Streptococcus pneumoniae [22]) | MIC (Streptococcus pneumoniae [23]) | MIC (Streptococcus pneumoniae [43]) | MIC (Streptococcus pneumoniae [45]) | MIC (Streptococcus pneumoniae [27]) | MIC (Streptococcus pneumoniae [47])
8 µg/mL: MIC (Streptococcus pneumoniae [3]) | MIC (Streptococcus pneumoniae [4]) | MIC (Streptococcus pneumoniae [5]) | MIC (Streptococcus pneumoniae [6]) | MIC50 (Streptococcus pneumoniae [38]) | MIC (Streptococcus pneumoniae [7]) | MIC (Streptococcus pneumoniae [11]) | MIC (Streptococcus pneumoniae [16]) | MIC (Streptococcus pneumoniae [20]) | MIC (Streptococcus pneumoniae [21]) | MIC (Streptococcus pneumoniae [28]) | MIC (Streptococcus pneumoniae [50]) | MIC (Streptococcus pneumoniae [33])
16 µg/mL: MIC90 (Streptococcus pneumoniae [34]) | MIC90 (Streptococcus pneumoniae [38]) | MIC (Streptococcus pneumoniae [40]) | MIC (Streptococcus pneumoniae [24]) | MIC (Streptococcus pneumoniae [49]) | MIC (Streptococcus pneumoniae [31]) | MIC (Streptococcus pneumoniae [32])
0.5 µg/mL: MIC (Streptococcus pneumoniae [48])
0.03 µg/mL: MIC50 (Streptococcus pneumoniae [35]) | MIC (Streptococcus pneumoniae [44])
0.125 µg/mL: MIC90 (Streptococcus pneumoniae [35])
